Source: PubChem BioAssay
Most compounds without a hit are left out; they make up all but 1.5% or so of the library.
Jurkat NFkB inh = lowers PMA/ionomycin-induced NF-kB signal in Jurkat cells; PMA/ionomycin-induced NF-kB luciferase reporter, luminescence; inhibition, % at 4 µM; 330,000 compounds, 0.53% hits; in the data active = inhibition above about 50%
GalR3 antagonist = blocks the human galanin receptor 3. O60755. HEK293 GalR3-CNG cAMP membrane potential fluorescence; galR3 body fused to GalR1 C-terminus. inhibition, % at 3 µM. 360,000 compounds, 0.44% hits. AID 651719;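 active = inhibition above the screen-wide average plus 3 SD, cut at about 13% in these data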;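 also: forskolin and galanin both at EC90 stimulate the cells; cAMP rise reported by CNG channel membrane potential dye signal; 0% = forskolin plus galanin with DMSO and 100% = forskolin alone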
GASC-1 inh = blocks human GASC-1 demethylase activity; AID 2099; Q9H3R0; 330,000 compounds, 0.069% hits; GST-JMJD2C(1-420) H3K9me3 demethylation, DELFIA europium; inhibition, % at 2.35 µM;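 active = more than half of a compound's replicate wells show inhibition beyond 50%, single wells judged on their own value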;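 also: signal counts dimethyl H3K9 product captured on neutravidin plate; 0% = median of DMSO wells and 100% = 0.3 times that DMSO median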
Target sequence (Q9H3R0 1-420 limits assumed): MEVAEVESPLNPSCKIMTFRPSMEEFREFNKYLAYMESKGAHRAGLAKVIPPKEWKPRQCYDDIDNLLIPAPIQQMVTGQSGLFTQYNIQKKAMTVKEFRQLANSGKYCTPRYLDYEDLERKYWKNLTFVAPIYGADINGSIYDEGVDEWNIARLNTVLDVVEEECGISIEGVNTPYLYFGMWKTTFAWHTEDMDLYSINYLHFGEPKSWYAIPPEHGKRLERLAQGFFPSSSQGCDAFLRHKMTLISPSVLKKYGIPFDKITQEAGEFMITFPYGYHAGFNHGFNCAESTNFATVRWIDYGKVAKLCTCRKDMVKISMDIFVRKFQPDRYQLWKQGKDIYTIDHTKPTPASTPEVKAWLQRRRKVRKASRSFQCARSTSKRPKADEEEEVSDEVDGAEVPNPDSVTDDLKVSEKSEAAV
697 NFkB inh = inhibitors of the PMA/ionomycin-induced NF-kB reporter in 697 B cells; 697 B-cell NF-kB luciferase reporter, 16 h; 330,000 compounds, 0.33% hits; inhibition, % at 4 µM; in the data active = inhibition above about 35%
NR2E3 ag-1 = human photoreceptor-specific nuclear receptor agonism; inhibition of corepressor binding, % at 3.98 µM; AID 602229; 360,000 compounds, 0.35% hits; CHO-S Gal4-NCOR/VP16-NR2E3 two-hybrid, luciferase;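 active = inhibition above the mean of all tested compounds plus 3 SD, cut at about 70% in these data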;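 also: 0% = DMSO with NR2E3 transfected cells and 100% = cells lacking NR2E3 construct; higher means lower luciferase signal from less NR2E3 corepressor binding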
NR2E3 ag-2 = NR2E3 (human) agonism; inhibition of corepressor binding, % at 4.78 µM; Q9Y5X4; 320,000 compounds, 0.12% hits; GST-NR2E3/biotin-RetCOR TR-FRET, 1536-well;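 active = percent inhibition above the cutoff of mean plus 3 SD of all tested compounds, set per screening campaign, cut at about 20% in these data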;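 also: 0% = DMSO wells and 100% = biotin wells as full block of FRET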
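Material: NR2E3–RetCOR corepressor complex / Incubation: Compound–protein incubation for 5 h at 4 °C / Dosing: compound at 4.8 µM, single dose / Detection: time-resolved FRET / Benchmarks: high control biotin, low control 0.6% DMSO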
NR2E3 ag conf = confirmation of human NR2E3 agonists. shares compounds with NR2E3 ag-1. CHO-S mammalian two-hybrid NR2E3-NCOR, luciferase luminescence. inhibition, % at 3.98 µM. 2,300 compounds, 51% hits. AID 624378;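 active = average inhibition above a cutoff equal to the mean inhibition of all tested compounds plus one SD, cut at about 70% in these data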;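 also: 0% = DMSO in NR2E3 cells and 100% = DMSO in cells lacking NR2E3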
VP16 counter = GAL4-VP16 reporter inhibition in NR2E3 agonist counterscreen | shares compounds with NR2E3 ag-1 | CHO-S GAL4-VP16 luciferase reporter, luminescence | inhibition, % at 3.98 µM | 2,300 compounds, 29% hits;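 active = mean inhibition above a cutoff equal to the average over all tested compounds plus one standard deviation, cut at about 70% in these data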;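 also: luciferase from a UAS reporter driven by GAL4-VP16 transactivation; 0% = DMSO with VP16-transfected cells and 100% = DMSO with cells lacking VP16; higher means less reporter light so more repression of VP16 activity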
Active calls of the source: *.

For COc1cc(/C=C/c2ccc3c([N+](=O)[O-])cccc3n2)ccc1OCC(=O)O the results were Jurkat NFkB inh 8, GalR3 antagonist 3, GASC-1 inh 11, 697 NFkB inh 10, NR2E3 ag-1 -30 and NR2E3 ag-2 2.
Screening O=C(Nc1cccc(C(F)(F)F)c1)C1CCN(S(=O)(=O)c2ccc(N3CCCC3=O)cc2)CC1 returned Jurkat NFkB inh -1, GalR3 antagonist -4, GASC-1 inh 7, 697 NFkB inh 6, NR2E3 ag-1 85*, NR2E3 ag-2 5, NR2E3 ag conf 90* and VP16 counter 68.
Screening COc1ccc(NC(=O)C2Cc3c(-c4ccc(Cl)cc4)ccnc3O2)cc1OC (configuration not stated) returned GalR3 antagonist -6, NR2E3 ag-1 78*, NR2E3 ag conf 82* and VP16 counter 65.
Screening Cc1ccccc1C1=C/C(=C(\SS/C(C(=O)c2ccc(OCC(=O)O)c(Cl)c2Cl)=C2\C=C(c3ccccc3C)SS2)C(=O)c2ccc(OCC(=O)O)c(Cl)c2Cl)SS1 returned GalR3 antagonist -4 and NR2E3 ag-1 -5.
Screening CN(C)c1ncnc2c1nnn2C1OC(CO)C(O)C1O (configuration not stated) returned GalR3 antagonist -8, NR2E3 ag-1 89*, NR2E3 ag conf -9 and VP16 counter 61.
For O=C(CSc1cc(Cl)ccc1Cl)NCC1CCCO1 (configuration not stated) the results were Jurkat NFkB inh -1, GalR3 antagonist -6, GASC-1 inh -5, 697 NFkB inh 16, NR2E3 ag-1 10 and NR2E3 ag-2 2.
CC(C)(C)NCC(=Cc1ccccc1)C(=O)c1ccccc1 was read as GalR3 antagonist -1, NR2E3 ag-1 87*, NR2E3 ag conf 83* and VP16 counter 30.
For NC(=S)NN=Cc1nccc2c(C(F)(F)C(F)(F)C(F)(F)F)cccc12 the results were GalR3 antagonist -5, NR2E3 ag-1 87*, NR2E3 ag conf -6 and VP16 counter 26.
For NC(=O)CSC1=N/C(=C\c2ccco2)C(=O)N1c1ccc(OC(F)F)cc1 the results were Jurkat NFkB inh 12, GalR3 antagonist 2, GASC-1 inh 26, 697 NFkB inh 16, NR2E3 ag-1 9 and NR2E3 ag-2 4.
`CCCS(=O)(=O)NC(=O)C1(C)CCCN(C(=O)c2ccccc2C(F)(F)F)C1` (configuration not stated) gave GalR3 antagonist -7 and NR2E3 ag-1 -18.
O=C(Nc1cccc(S(=O)(=O)NC2=NCCC2)c1)c1cc(Cl)ccc1[N+](=O)[O-] was read as Jurkat NFkB inh 4, GASC-1 inh -5, 697 NFkB inh 9, NR2E3 ag-1 4 and NR2E3 ag-2 2.
`CC(=O)Nc1nc2ccc(S(=O)(=O)N3CCCC3)cc2s1` gave Jurkat NFkB inh 7, GalR3 antagonist 0, GASC-1 inh -2, 697 NFkB inh -5, NR2E3 ag-1 -17 and NR2E3 ag-2 2.
Screening Cc1nnc2ccc(Oc3ccc(-c4ccccc4)cc3)nn12 returned Jurkat NFkB inh 11, GalR3 antagonist -6, GASC-1 inh 6, 697 NFkB inh -14, NR2E3 ag-1 70, NR2E3 ag-2 7, NR2E3 ag conf 91* and VP16 counter 73*.
Cc1cccc(N2C(=O)CN(Cc3ccccc3)C2=S)c1 was read as Jurkat NFkB inh 10, GalR3 antagonist -10, GASC-1 inh -1, 697 NFkB inh 13, NR2E3 ag-1 -25 and NR2E3 ag-2 -3.
